Shown are actives, neighbours in structure and some others; about 5.9% of the full set was active somewhere.
IDH1 mut inh = IDH1 R132H (human) inhibition. IDH1 R132H reductase, diaphorase/resazurin fluorescence, 60 min. inhibition, % at 10 µM. actives 0.18% (n = 70,000); in the data active = inhibition above about 34%;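 also: 0% = DMSO and 100% = no enzyme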
GASC1 inh = KDM4C (human) demethylase inhibition | Q9H3R0 | GST-KDM4C 2-372, H3K9me3 peptide, LANCE TR-FRET | inhibition, % at 12.5 µM | actives 0.15% (n = 96,000);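 active = mean replicate inhibition above about 25%, with at least 55% of replicates also reaching it, limit read from the data, passing the limit was not always enough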
Target sequence (Q9H3R0 2-372 limits assumed): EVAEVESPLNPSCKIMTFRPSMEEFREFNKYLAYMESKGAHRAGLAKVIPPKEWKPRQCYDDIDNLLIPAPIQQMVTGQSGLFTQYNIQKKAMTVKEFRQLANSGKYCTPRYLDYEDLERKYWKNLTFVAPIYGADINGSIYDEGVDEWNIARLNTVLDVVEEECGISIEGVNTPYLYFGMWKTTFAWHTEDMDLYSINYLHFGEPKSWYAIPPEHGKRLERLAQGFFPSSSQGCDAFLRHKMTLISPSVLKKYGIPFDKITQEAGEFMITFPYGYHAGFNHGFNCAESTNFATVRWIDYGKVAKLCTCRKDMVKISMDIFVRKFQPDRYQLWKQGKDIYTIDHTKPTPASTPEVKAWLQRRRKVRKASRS
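Compound: one test concentration per compound; Material: GST-GASC-1 enzyme fragment 2-372; Amount: GASC-1 enzyme at 10 nM final in reaction; Also added: H3K9me3 peptide substrate, Fe(II), 2-oxoglutarate; Technique: LANCE TR-FRET; Times: 30 min demethylation and 1 h detection at room temperature.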
Pf Dd2 inh = blocks growth of Plasmodium falciparum Dd2 parasites; actives 2.3% (n = 94,000); P. falciparum Dd2 growth, SYBR Green, 72 h; active compounds read low; AID 1159554; activity change, % at 10 µM; in the data active = activity change below about -80%
Tcruzi prolif = blocks T. cruzi growth in NIH3T3 culture; T. cruzi beta-gal in NIH3T3, GalScreen luminescence, 90 h; inhibition, % at 8.34 µM; actives 5.9% (n = 77,000);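 active = mean inhibition above about 93%, with at least 55% of replicates each passing it, limit read from the data, passing the limit was not always enough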
An asterisk follows results filed as active; · = no result given; ! = not active in a repeat.

SMILES	IDH1 mut inh	GASC1 inh	Pf Dd2 inh	Tcruzi prolif
C[C@@H]1CN([C@@H](C)CO)C(=O)c2cccc(NC(=O)C3CC3)c2O[C@@H]1CN(C)C(=O)Nc1ccc2c(c1)OCO2	-1	-3	-83*	19
COc1ccc2c3c(n(C)c2c1)[C@H](CO)NCC31CCN(CC2CCCC2)CC1	·	2	-86*	·
COc1cc(/C=N/NC(=O)c2ccccc2O)c(Br)cc1O	0	·	·	·
C[C@@H]1CN([C@H](C)CO)C(=O)c2cc(NC(=O)C3CCCCC3)ccc2O[C@@H](C)CCCCO[C@H]1CN(C)Cc1ccc(Cl)c(Cl)c1	-1	-1	-90*	89
C[C@@H]1CN([C@@H](C)CO)C(=O)c2cccc(NS(=O)(=O)c3ccccc3)c2O[C@H]1CN(C)Cc1ccc(-c2ccccc2)cc1	·	1	-84*	79
CN1[C@@H]2c3ccc(-c4ccncc4)c(=O)n3C[C@@H]2[C@@H](CO)[C@@H]1C(=O)NC1Cc2ccccc2C1	·	3	-4	16
C[C@H](CO)N1C[C@H](C)[C@H](CN(C)C)Oc2cc(C#CCC3CCCC3)ccc2S1(=O)=O	0	0	-51	17
COc1ccc(C#Cc2ccc([C@H]3[C@H](CO)N4CCCCN(C(=O)Nc5ccccc5F)C[C@@H]34)cc2)cc1	·	-3	-75	84
COc1cccc(-c2ccc3c(c2)[C@H]2[C@H](CCN2C(=O)C2CCCCC2)[C@@H](CO)N3)c1	·	1	-88*	·
COc1ccc(NC(=O)CSc2nc(C)cc(C(F)(F)F)n2)c([N+](=O)[O-])c1	0	·	·	·
COc1ccc2c3c(n(C)c2c1)[C@@H](CO)N(Cc1ccccc1OC)CC31CCN(CC2CC2)CC1	·	·	-91*	·
COc1ccc2c3c(n(C)c2c1)[C@@H](CO)N(Cc1ccccc1F)CC31CCN(CC2CC2)CC1	·	1	-88*	·
Cc1ccc(S(=O)(=O)N(C)C[C@H]2Oc3cc(C#Cc4ccncc4)ccc3S(=O)(=O)N([C@@H](C)CO)C[C@@H]2C)cc1	-3	-13	-86*	67
CCCC#Cc1ccc2c(c1)[C@H]1[C@H](CCN1Cc1ccccc1F)[C@@H](CO)N2	·	0	-83*	·
Cc1ccc(S(=O)(=O)NCC[C@@H]2CC[C@H](NC(=O)CC3CC3)[C@@H](CO)O2)cc1	23	39*	10	-26
O=C(Nc1ccc(C(F)(F)F)cc1)N1C[C@@H]2N[C@H](C1)C2c1ccc(-c2cccnc2)cc1 (stereo not given in full)	·	0	-91*!	·
C[C@H](CO)N1C[C@H](C)[C@H](CN(C)Cc2ccc(-c3ccccc3)cc2)Oc2ccc(NC(=O)Nc3ccc4c(c3)OCO4)cc2CC1=O	2	-1	-5	65
C[C@H](CO)N1C[C@H](C)[C@@H](CN(C)Cc2ccc(C(F)(F)F)cc2)OCCCC[C@H](C)Oc2ccc(NC(=O)Cc3ccccc3)cc2C1=O	-1	0	-81*	1
C[C@H]1CCCCO[C@H](CN(C)S(=O)(=O)c2cccs2)[C@@H](C)CN([C@@H](C)CO)C(=O)c2cc(NC(=O)C3CCCCC3)ccc2O1	·	0	-78	43
Cc1ccc(S(=O)(=O)N(C)C[C@@H]2OCCCC[C@@H](C)Oc3ccc(NC(=O)Nc4ccc(F)cc4)cc3C(=O)N([C@@H](C)CO)C[C@H]2C)cc1	2	1	-59	·
CN1c2ccc(C#Cc3cccnc3)cc2[C@@H]2[C@@H](CCN2C(=O)C2CCC2)[C@@H]1CO	·	1	-87*	·
COc1ccc(S(=O)(=O)N(C)C[C@@H]2OCCCC[C@H](C)Oc3ccc(NC(=O)C4CCCCC4)cc3C(=O)N([C@@H](C)CO)C[C@H]2C)cc1	·	0	-78	81
Cc1ccc(NC(=O)c2c(NC(=O)CN3CCOCC3)sc3c2CCC3)c(C)c1	0	·	·	·
